Calls of active or inactive are those of the source. The rule behind the calls is not given here.

The target in series [1] is Histone deacetylase (Homo sapiens) (UniProt Q13547+O15379+Q9UBN7+Q92769+Q9UQL6+Q8WUI4+Q9BY41+Q96DB2+P56524+Q9UKV0+Q969S8). The series is described as follows: Inhibition of HDAC in human MDA-MB-231 cells assessed as stimulation of histone H3 acetylation at 0.1 uM incubated for 24 hrs by Western blot. Type of series: cell-based. An outline of the steps:
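MDA-MB-231 cells in 35-mm dishes, dosed 24 h at graded concentrations, then trypsinized and PBS-washed. Lysed in RIPA (50 mM Tris-HCl pH 7.5, protease and phosphatase inhibitors) for 30 min at 4 °C, then cleared at 12,000g. Lysate, 60 μg protein by BCA, run on SDS-PAGE and PVDF. Blotted with anti-acetyl-histone H3 and HRP anti-rabbit, read by ECL.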

In series [2] the test system is HL-60(TB). Description: cells. Type of series: functional. Particulars: Homo sapiens, HL-60, 72 h.
Series [3] concerns SR. The series is described as follows: Growth inhibition of human SR cells after 72 hrs by MTS assay. Type of series: functional. For orientation: Tetrazolium dyes change colour on reduction, which living cells bring about.
Series [4] deals with NCI-H23. Description: cells. It is filed as functional. The note with it: Homo sapiens, NCI-H23, 72 h.
Series [5] has as its system NCI-H322M. Description: Growth inhibition of human NCI-H322M cells after 72 hrs by MTS assay. It is filed as functional.
For series [6], the system named is NCI-H460. The series is described as follows: Growth inhibition of human NCI-H460 cells after 72 hrs by MTS assay. Type of series: functional. The note with it: NCI-H460, 72 h.
In series [7] the test system is NCI-H522. The series is described as follows: cells. It is filed as functional. The note with it: Homo sapiens, NCI-H522, 72 h.
In series [8] the test system is SW-620. The series is described as follows: cells. Type of series: functional. The note with it: Homo sapiens, SW-620, 72 h.
In series [9] the test system is SK-OV-3. The series is described as follows: cells. It is filed as functional. The note with it: Homo sapiens, SK-OV-3, 72 h.
Series [10] has as its system PC-3. Description: cells. It is filed as functional. Particulars: Homo sapiens, PC-3, 72 h.
For series [11], the system named is DU-145. The series is described as follows: cells. It is filed as functional. The note with it: Homo sapiens, DU-145, 72 h.
Series [12] deals with SNB-75. The series is described as follows: Growth inhibition of human SNB75 cells after 72 hrs by MTS assay. It is filed as functional. Particulars: SNB-75, 72 h.
In series [13] the test system is 786-0. Description: cells. It is filed as functional. Particulars: Homo sapiens, 786-0, 72 h.
Series [14] concerns ACHN. Description: cells. Type of series: functional. Particulars: Homo sapiens, 72 h.
The subject of series [15] is MDA-MB-468. Description: cells. It is filed as functional. Particulars: Homo sapiens, MDA-MB-468, 72 h.
A short description of series [16]: cells. Type of series: functional. Particulars: Homo sapiens, Hs-578T, 72 h.
The test system of series [17] is BT-549. Description: cells. Type of series: functional. Particulars: Homo sapiens, BT-549, 72 h.
Series [18] has as its target Histone deacetylase. The series is described as follows: Inhibition of HDAC in human HeLa cell nuclear extracts using Ac-Arg-Gly-Lys(Ac)-AMC substrate by fluorimetry. Type of series: protein assay.
The test system of series [19] is MDA-MB-231. The series is described as follows: cells. Type of series: functional. The note with it: Homo sapiens, MDA-MB-231, 72 h.
Series [20] deals with MCF7. Description: cells. It is filed as functional. The note with it: Homo sapiens, MCF7, 48 h.
The nature of series [21]: Lipophilicity, log D of the compound in pH 7.4 PBS buffer. It is filed as physicochemical.
Series [22] in a line: Half life in artificial gastric fluid. Type of series: physicochemical.
Series [23] deals with Cytochrome P450 3A4 (Homo sapiens, UniProt P08684). The series is described as follows: Inhibition of human CYP3A4. Type of series: ADME.
Chain of Cytochrome P450 3A4 (P08684 whole entry): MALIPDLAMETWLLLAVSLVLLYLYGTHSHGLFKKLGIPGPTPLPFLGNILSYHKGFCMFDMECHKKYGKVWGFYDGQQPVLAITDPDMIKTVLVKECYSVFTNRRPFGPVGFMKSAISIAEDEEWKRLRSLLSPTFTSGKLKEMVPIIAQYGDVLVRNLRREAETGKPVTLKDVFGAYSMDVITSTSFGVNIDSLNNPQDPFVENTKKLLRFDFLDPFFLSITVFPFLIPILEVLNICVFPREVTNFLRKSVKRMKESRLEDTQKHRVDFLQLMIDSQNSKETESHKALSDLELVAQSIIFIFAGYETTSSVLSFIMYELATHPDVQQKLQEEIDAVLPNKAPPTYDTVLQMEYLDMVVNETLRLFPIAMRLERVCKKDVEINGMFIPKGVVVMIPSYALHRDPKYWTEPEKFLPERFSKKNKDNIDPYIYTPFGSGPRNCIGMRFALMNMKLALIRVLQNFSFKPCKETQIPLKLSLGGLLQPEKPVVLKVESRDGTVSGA
Series [24] in a line: Efflux ratio, ratio of apparent permeability from basolateral to apical side over apparent permeability from apical to basolateral side in human Caco2 cells at 10 uM. It is filed as ADME, cell-based. The note with it: Caco-2. An outline of the steps:
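Caco-2 monolayers, test compound at 10 μM. Apparent permeability measured in both directions, apical to basolateral and basolateral to apical. Efflux ratio = P_app B to A / P_app A to B. Run by a contract lab following published methods. Mean of three independent triplicate experiments.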
(Caco-2 cells form a polarised layer with tight junctions and transporters.)

In the case of `CC(C)[C@@H](c1nc2ccccc2o1)n1cc(/C=C/C(=O)NO)nn1`, the inhibition entry in [1] is “Active”. The GI50 turned out to be 190 nM in [2]; 90 nM in [3]; 140 nM in series [4]; 140 nM in series [5]; 150 nM in series [6]; 13 nM in series [7]. For the same compound, the GI50 in series [8] is 130 nM; in series [9] it was 140 nM; in series [10], 120 nM; in series [11], 160 nM; in [12] it was 250 nM; in series [13], 170 nM. Moreover, the GI50 in series [14] stood at 210 nM; in series [15], 150 nM; in series [16] it was 580 nM; in [17] it was 52 nM; in [19], 520 nM; in series [20], 180 nM. This compound returned an IC50 in series [18] of 7 nM. This compound gave a logD in series [21] of 2. Moreover, the half-life in series [22] was 9.4 h. The same compound gave an INH in [23] of 31.9 µM. The efflux ratio at 10 µM in series [24] was 1.15.

The GI50 is the concentration giving 50% growth inhibition. A low value points to greater sensitivity of the cells. Usually IC50 stands for the concentration needed to halve the response being measured. High values mean lower potency, low ones higher potency. The logD is lipophilicity at a set pH, counting ionised and neutral species. A word on the half-life: it is how long it takes for the measured level to halve. What is called efflux ratio is the permeability from basolateral to apical divided by that in the opposite direction, in the common usage.

Values taken from ChEMBL document CHEMBL2034936, “Discovery and extensive in vitro evaluations of NK-HDAC-1: a chiral histone deacetylase inhibitor as a promising lead” (J Med Chem, 2012).
